Assay [1] has as its system NCI-H460. In words: Cytotoxicity against human H460 cells after 24 hrs by sulforhodamine B assay. It is filed as functional, cell-based. As to conditions: NCI-H460, 24 h. In general terms: Sulforhodamine B stains cellular protein and so reports cell mass.
The target in assay [2] is T1, Histone deacetylase 8 (Homo sapiens, UniProt Q9BY41).
T1 sequence (Q9BY41 whole entry): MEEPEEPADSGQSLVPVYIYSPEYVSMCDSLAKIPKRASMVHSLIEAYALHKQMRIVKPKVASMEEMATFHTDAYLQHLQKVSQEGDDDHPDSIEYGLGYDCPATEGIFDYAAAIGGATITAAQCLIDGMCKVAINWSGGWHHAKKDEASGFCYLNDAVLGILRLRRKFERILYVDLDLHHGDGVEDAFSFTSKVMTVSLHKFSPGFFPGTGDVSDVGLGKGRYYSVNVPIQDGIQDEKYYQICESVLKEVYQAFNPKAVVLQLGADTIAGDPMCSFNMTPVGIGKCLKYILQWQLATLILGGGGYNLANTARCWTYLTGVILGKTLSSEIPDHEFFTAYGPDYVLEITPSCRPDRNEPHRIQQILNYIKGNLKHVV
In words: Inhibition of human HDAC8 by fluorimetry. In a few lines: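 Each purified single HDAC isoform incubated with fluorogenic substrate, a p53 fragment (residues […], Arg-His-Lys-Lys(Ac)) carrying an ε-acetylated lysine; deacetylation releases fluorophore, read by fluorimeter. Compounds tested as 10 doses, 1:3 serial dilution starting from 50 µM solution. IC50 from dose-response inhibition curves; trichostatin A as reference compound.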

Assay [3] addresses T2, Histone deacetylase 7 (Homo sapiens, UniProt Q8WUI4).
T2 sequence (Q8WUI4 whole entry): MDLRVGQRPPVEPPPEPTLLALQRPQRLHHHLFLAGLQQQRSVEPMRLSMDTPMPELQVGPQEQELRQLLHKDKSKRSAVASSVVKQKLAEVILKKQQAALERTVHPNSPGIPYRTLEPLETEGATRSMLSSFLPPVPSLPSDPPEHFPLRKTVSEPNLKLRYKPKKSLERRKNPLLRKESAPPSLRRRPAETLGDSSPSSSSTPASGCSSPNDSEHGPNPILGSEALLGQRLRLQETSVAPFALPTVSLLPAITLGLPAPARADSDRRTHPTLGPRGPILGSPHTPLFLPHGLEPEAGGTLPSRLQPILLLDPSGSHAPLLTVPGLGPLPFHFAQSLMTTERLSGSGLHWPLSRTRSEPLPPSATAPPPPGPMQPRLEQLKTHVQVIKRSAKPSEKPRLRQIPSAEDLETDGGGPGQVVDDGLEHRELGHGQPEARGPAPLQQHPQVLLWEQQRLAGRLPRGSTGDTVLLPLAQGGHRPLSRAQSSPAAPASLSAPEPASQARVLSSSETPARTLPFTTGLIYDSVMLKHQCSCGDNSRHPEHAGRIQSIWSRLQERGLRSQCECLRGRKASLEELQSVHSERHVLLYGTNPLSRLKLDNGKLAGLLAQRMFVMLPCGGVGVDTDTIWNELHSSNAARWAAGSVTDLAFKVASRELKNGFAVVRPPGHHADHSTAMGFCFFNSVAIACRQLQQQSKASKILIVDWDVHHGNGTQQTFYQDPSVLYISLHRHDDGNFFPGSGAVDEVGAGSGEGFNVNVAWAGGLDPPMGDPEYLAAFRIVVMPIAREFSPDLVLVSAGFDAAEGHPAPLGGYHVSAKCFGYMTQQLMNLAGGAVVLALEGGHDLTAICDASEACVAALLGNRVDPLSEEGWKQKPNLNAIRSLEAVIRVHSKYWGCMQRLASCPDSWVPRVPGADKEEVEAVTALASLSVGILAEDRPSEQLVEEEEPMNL
The assay is described as follows: Inhibition of human HDAC7 by fluorimetry.

For orientation: IC50 means the midpoint of a concentration-inhibition curve. Low readings indicate inhibition by little substance, high ones a need for much substance.

For the compound `O=C(/C=C/c1ccc(C(c2c[nH]c3ccccc23)c2c[nH]c3ccccc23)cc1)NO`, the 50% inhibitory concentration (IC50) was 2600 nM in assay [1], 730 nM in assay [2] and 4200 nM in assay [3].

For the origin of these results see ChEMBL document CHEMBL1153591, “Exploring bis-(indolyl)methane moiety as an alternative and innovative CAP group in the design of histone deacetylase (HDAC) inhibitors” (Bioorg Med Chem Lett, 2009).
